STAT1 blocker: reduces IFN-gamma driven STAT1 reporter signal; actives 0.35% (n = 200,000); NIH 3T3 STAT1-luciferase reporter, luminescence; inhibition, % at 5.5 µM;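 active means inhibition above a set limit, the mean inhibition across all tested compounds plus 3 SD, cut at about 34% in these data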
STAT3 act: increases IL-6 driven STAT3 reporter signal | AID 871 | activation (% of control), % at 5.6 µM | U3A cells, IL-6 STAT3-luciferase reporter, luminescence; 100% = signal with IL-6 EC80 alone | actives 0.91% (n = 190,000);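 active means activation above the screen-wide mean of compound activation plus 3 SD, cut at about 130% in these data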
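Test system: human U3A cells carrying STAT3-luciferase construct; control set: IL-6-only wells as 100% reference; timing: compound pre-incubation 1 h before IL-6, then 6 h stimulation at 37 °C; also added: IL-6 stimulus at 33 ng/mL final; evaluation: % activation versus median of IL-6-stimulated wells; detection: reporter luminescence signal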
STAT1 act: STAT1 signaling activation; NIH 3T3 STAT1-luciferase reporter, IFN-gamma, luminescence; 100% = IFN-gamma alone, no compound; activation (% of control), % at 5.5 µM; actives 2.6% (n = 200,000); AID 932;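 active means activation above the screen-wide mean activation plus 3 SD, cut at about 130% in these data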
STAT3 inh: reduces IL-6 driven STAT3 reporter signal; U3A cells, IL-6 STAT3-luciferase reporter, luminescence; host cell line lacks STAT1; inhibition, % at 5.5 µM; actives 0.89% (n = 190,000);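 active means inhibition above the mean inhibition across all screened compounds plus 3 SD, cut at about 44% in these data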
STAT1 act conf: STAT1 activation, confirmation assay; shares compounds with STAT1 act; NIH 3T3 STAT1-luciferase reporter, IFN-gamma potentiation, luminescence; 100% = IFN-gamma EC80 alone, no compound; activation (% of control), % at 5.7 µM; actives 97% (n = 1,200);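 active means activation above a set limit carried over from the earlier primary STAT1 screen, cut at about 140% in these data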
NFkB act STAT1ct: activates NF-kappaB, counter-screen to STAT1 activators; shares compounds with STAT1 act; HEK293T NF-kB luciferase reporter, TNF-alpha stimulated, luminescence; 100% = TNF-alpha with vehicle only; activation (% of control), % at 5.7 µM; actives 43% (n = 1,200);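 active means activation above the mean of solvent-only control wells plus 3 SD, set per campaign, cut at about 130% in these data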;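 further: TNF-alpha given at a submaximal dose yielding about 80% of full reporter signal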
STAT3 act 2: counter-screen for STAT1 activators: human STAT3 activation. actives 46% (n = 1,200). AID 1316. activation (% of control), % at 5.7 µM. U3A cells STAT3-luciferase reporter, IL-6, luminescence; cells lack STAT1; 100 = IL-6 alone, no compound effect. shares compounds with STAT1 act;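 active means activation above the solvent-only control well mean plus 3 SD, set per plate batch, cut at about 110% in these data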;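 further: higher means more STAT3 reporter activation so hits are non-selective activators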
Of the large screens only hits and unclear results are named; the others gave an inactive call (follow-up assays come after a bar, where shown). This is a sample that favours compounds with a hit; in the whole collection about 4.3% have one here.

CCOc1c2ccc(C(=O)NCCc3ccc(C)cc3)cc2nn1CC	none
CC(=O)Oc1ccc(/C=N/NC(=S)Nc2ccccc2)cc1	STAT1 act 160 | STAT1 act conf 209 | NFkB act STAT1ct inactive | STAT3 act 2 inactive
Clc1cccc(-c2nnc(-c3ccccc3)o2)c1	STAT1 act 156 | STAT1 act conf 209 | NFkB act STAT1ct inactive | STAT3 act 2 inactive
COc1ccc2nc(SCC(C)=O)c(C#N)cc2c1	STAT1 act 190 | STAT1 act conf 312 | NFkB act STAT1ct 139 | STAT3 act 2 inactive
CC(C)c1ccc(NC(=S)NNC(=O)c2cccnc2)cc1	none
O=C1C(C=NCCCN2CCOCC2)=C(O)c2ccccc21	none
CCn1c(C)nc2cc(C(=O)OC)ccc21	none
O=[N+]([O-])c1ccc2cn(-c3ccccc3)nc2c1	STAT1 act 152 | STAT1 act conf 196 | NFkB act STAT1ct 135 | STAT3 act 2 inactive
CC(C)Oc1cccc(C(=O)Nc2ccc(Br)cc2F)c1	STAT1 act 162 | STAT1 act conf 209 | NFkB act STAT1ct inactive | STAT3 act 2 inactive
Cc1c(C(=O)NCC2CCCO2)oc2ccc3c(c12)C(=O)CC(C)(C)O3 (stereo unspecified)	STAT1 act 155 | STAT1 act conf 209 | NFkB act STAT1ct inactive | STAT3 act 2 126
Cc1ncsc1C(=O)Nc1nc2c(s1)CCCC2	STAT1 act 154 | STAT1 act conf 175 | NFkB act STAT1ct inactive | STAT3 act 2 inactive
N=C(SC1CC(=O)N(c2ccc(F)cc2)C1=O)N1N=C(c2ccccc2)CC1c1ccccc1 (stereo unspecified)	none
COc1ccc(Cl)c2c1[nH]c1nc(SCc3ccccn3)nnc12	STAT1 act 189 | STAT1 act conf 175 | NFkB act STAT1ct 144 | STAT3 act 2 124
O=C(Nc1ccc2nsnc2c1)C1CC1	none
COc1cccc(C(=O)Nc2ccc(C3CC3(Cl)Cl)cc2)c1 (stereo unspecified)	STAT1 act 152 | STAT1 act conf 193 | NFkB act STAT1ct 143 | STAT3 act 2 inactive
c1ccc(CSc2nnc(-c3cccs3)o2)cc1	STAT1 act 158 | STAT1 act conf 179 | NFkB act STAT1ct inactive | STAT3 act 2 116
Clc1ccc(-c2cnc(Oc3ccccc3)nc2)cc1	STAT1 act 153 | STAT1 act conf 190 | NFkB act STAT1ct 142 | STAT3 act 2 inactive
O=C(Nc1nc2c(s1)CCCC2)c1ccc2ncsc2c1	STAT1 act 182 | STAT1 act conf 271 | NFkB act STAT1ct 139 | STAT3 act 2 111
COc1ccc2cc3c(N)c(C(=O)N4CCCC4)sc3nc2c1	STAT1 act 157 | STAT1 act conf inactive | NFkB act STAT1ct inactive | STAT3 act 2 inactive
COc1ccc(NC(=O)N2CCC(n3cnc4ccccc43)CC2)cc1	none
Cc1cc(C(F)(F)F)c(C#N)c(SCC(=O)Nc2nc3ccccc3s2)n1	STAT1 act 152 | STAT1 act conf 261 | NFkB act STAT1ct inactive | STAT3 act 2 193
O=C(Nc1ccc2oc(-c3ccccc3)nc2c1)c1ccco1	STAT1 act 168 | STAT1 act conf 202 | NFkB act STAT1ct 134 | STAT3 act 2 inactive
COC(=O)c1sc(S(=O)(=O)NC(C)C(=O)O)c(C(=O)OC)c1C (stereo unspecified)	none
Cc1ccccc1/C=C1\CCCc2ccccc2C1=O	STAT1 act 158 | STAT1 act conf 195 | NFkB act STAT1ct 137 | STAT3 act 2 inactive
CC(C)N(Cc1cn[nH]c1-c1ccc(-c2ccccc2)cc1)Cc1nccn1C	none
CC(=O)Nc1cccc(-c2csc(NCc3ccccc3)n2)c1	none
O=C(c1ccc(F)cc1)c1cnc(Nc2ccccc2)s1	STAT1 act 153 | STAT1 act conf 203 | NFkB act STAT1ct 135 | STAT3 act 2 124
Cc1ccc2nc(SCC(=O)NCc3cccs3)[nH]c2c1	none
Nc1ccc(Cc2nc3c(ccc4ccccc43)[nH]2)cc1	none
Cc1ccc2cc3c(N)c(C(=O)N4CCOCC4)sc3nc2c1	STAT1 act 156 | STAT1 act conf inactive | NFkB act STAT1ct inactive | STAT3 act 2 111
CC(C)(C)N1C(=O)c2ccc(C(=O)Nc3nccs3)cc2C1=O	STAT1 act 154 | STAT1 act conf 174 | NFkB act STAT1ct inactive | STAT3 act 2 117
CCOC(=O)c1c(C)[nH]c(C(=O)CSc2ccccc2)c1C	STAT1 act 154 | STAT1 act conf 234 | NFkB act STAT1ct inactive | STAT3 act 2 inactive
O=C(Nc1cccc(C(F)(F)F)c1)C1CCCN(c2ncccn2)C1 (stereo unspecified)	none
COc1ccc(N=C(C)C2=C(O)c3ccccc3C2=O)cc1	STAT1 act 165 | STAT1 act conf 209 | NFkB act STAT1ct inactive | STAT3 act 2 inactive
CC1CC(C)(C)N2C(=O)C3(Nc4ccccc4S3)c3cccc1c32 (stereo unspecified)	none
COc1ccc(NC(=O)Nc2cccc(OC)c2)cc1	none
Cc1cc(C)c(C#N)c(SCC(=O)Nc2nnc(-c3ccccc3)s2)n1	none
COc1ccc(-c2cc(=O)c3cc(OC)ccc3[nH]2)cc1	STAT1 act 153 | STAT1 act conf 165 | NFkB act STAT1ct inactive | STAT3 act 2 inactive
CCN(CC)S(=O)(=O)c1ccc(C(=O)NCc2n[nH]c(=S)n2-c2ccc(Cl)c(Cl)c2)cc1	none
Cc1ccc2cc(C#N)c(NCCNC(=S)NCCCN(C)C)nc2c1C	none
C(=N\N=C\c1cccs1)/c1cccs1	STAT1 act 167 | STAT1 act conf 189 | NFkB act STAT1ct inactive | STAT3 act 2 inactive
Cc1ccc(NC(=S)c2ccc(N(C)C)cc2)cc1	STAT1 act 170 | STAT1 act conf 201 | NFkB act STAT1ct inactive | STAT3 act 2 inactive
O=C(/C=C/c1ccco1)Nc1cccnc1	none
CCn1cnc2sc(-c3ccccc3)cc2c1=O	STAT1 act 158 | STAT1 act conf 205 | NFkB act STAT1ct inactive | STAT3 act 2 inactive
COc1ccc(N/C=C2\CCOC2=O)cc1	none
CCC(C)c1ccccc1NC(=O)CN1CCN(C/C=C/c2ccccc2)CC1 (stereo unspecified)	none
O=[N+]([O-])c1ccccc1/C=C/C=N/N1CCCCC1	STAT1 act 155 | STAT1 act conf 178 | NFkB act STAT1ct inactive | STAT3 act 2 111
Cc1nc(CS(=O)(=O)c2ccc(Cl)cc2)cc(Sc2ccc(Cl)cc2)n1	none

Screening results deposited in PubChem by The Scripps Research Institute Molecular Screening Center.
